In article PMC5939375 (Biochemistry, 2016):
Entries after “also recorded” stand apart in the source; their conditions may differ.

What was measured:
reduced WT FDTS [1] = molecular target: T1, reduced WT FDTS (Thermotoga maritima, UniProt Q9WYT0); assay: Reactivity of dUMP analogs with reduced FDTS in the presence of CH2THF; assay type: biochemical; conditions: anaerobic, 0.1 M Tris-HCl pH 8 at 25 °C; 200 μM CH2THF; 10 mM dU or 200 μM dUMS; over four hours
T1 sequence (Q9WYT0 1-220): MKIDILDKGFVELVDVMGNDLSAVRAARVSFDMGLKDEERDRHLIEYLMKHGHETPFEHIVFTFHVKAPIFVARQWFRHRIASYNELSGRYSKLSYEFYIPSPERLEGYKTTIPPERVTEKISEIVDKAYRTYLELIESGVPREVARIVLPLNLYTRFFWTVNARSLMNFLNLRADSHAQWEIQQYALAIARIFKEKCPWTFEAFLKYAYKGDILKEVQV
In short: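 Recombinant T. maritima WT enzyme, purified, converted to apo-protein with concentrated NaCl, and reconstituted with exogenous FAD after desalting. Run in anaerobic cuvettes in 0.1 M Tris-HCl, pH 8, 25 °C. To reduced enzyme, CH2THF (200 μM final) was added first, then test compound (final concentration as listed). Flavin spectra were followed by scanning spectrophotometry. The mixture was afterwards analysed by HPLC for 2′-deoxythymidine-5′-monosulfate.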

WT FDTS [2] = molecular target: T2, WT FDTS (Thermotoga maritima, UniProt Q9WYT0); assay: Spectrophotometric titration of oxidized WT FDTS with ligand; assay type: binding
R90A FDTS [3] = molecular target: T3, R90A FDTS (Thermotoga maritima, UniProt Q9WYT0, R90A); assay: Spectrophotometric titration of R90A FDTS with ligand; assay type: binding
[4] = cited from earlier work
R174A FDTS [5] = molecular target: T4, R174A FDTS (Thermotoga maritima, UniProt Q9WYT0, R174A); assay: Spectrophotometric titration of R174A FDTS with ligand; assay type: binding
WT FDTS [6] = molecular target: T2, WT FDTS
R90A FDTS [7] = molecular target: T3, R90A FDTS; conditions: R90A variant; oxidative half-reaction with dUMP and CH2THF; cited from earlier work
R174A FDTS [8] = molecular target: T4, R174A FDTS; conditions: R174A variant; oxidative half-reaction with dUMP and CH2THF; cited from earlier work
reduced WT FDTS [9] = molecular target: T1, reduced WT FDTS; conditions: cited from earlier work

T4 sequence (Q9WYT0 whole entry R174A): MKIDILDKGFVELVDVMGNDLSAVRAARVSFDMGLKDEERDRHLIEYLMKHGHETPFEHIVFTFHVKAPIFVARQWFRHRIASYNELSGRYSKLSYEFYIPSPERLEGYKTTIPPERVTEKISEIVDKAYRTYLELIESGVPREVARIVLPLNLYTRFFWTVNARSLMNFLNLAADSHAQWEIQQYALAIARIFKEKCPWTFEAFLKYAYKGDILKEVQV
T3 sequence (Q9WYT0 whole entry R90A): as the sequence (Q9WYT0 whole entry R174A) above, with R90A, A174R counted along it

O=c1ccn([C@H]2C[C@H](O)[C@@H](CO)O2)c(=O)[nH]1 [dU, 2′-Deoxyuridine]
oxidation of reduced FDTS flavin in the presence of CH2THF (reduced WT FDTS [1]): failed to oxidize reduced WT FDTS; also recorded: neither dU nor dUMS cause oxidation of the reduced flavin; also recorded: No oxidation of the flavin occurred | loss of binding energy (WT FDTS [2]; dU binding to WT FDTS vs dUMP): ~ 5.2 kcal/mol

O=c1ccn([C@H]2C[C@H](O)[C@@H](COP(=O)(O)O)O2)c(=O)[nH]1 [dUMP, 2′-deoxyuridine-5′-monophosphate]
Kd (R90A FDTS [3]): 14 ± 2 µM | loss of binding energy (R90A FDTS [3]; dUMP binding to R90A FDTS vs WT): ~ 4.0 kcal/mol | pKa for N3 of dUMP ([4]; aqueous solution): 9.3 | pKa of anionic phosphate oxygen of dUMP ([4]; phosphate oxygen, reference not given): about 7 | Kd (R174A FDTS [5]): 109 ± 6 µM | loss of binding energy (R174A FDTS [5]; dUMP binding to R174A FDTS vs WT): ~ 5.4 kcal/mol | Kd (WT FDTS [2]; Kd, WT FDTS, 0.1 M Tris-HCl, pH 8 at 25 °C, estimate from fitting to Eq. 1): ~0.03 µM | pKa of N3 of dUMP bound to FDTS (WT FDTS [6]; bound to WT FDTS, by the interaction of R174): below 8 | stabilization of the N3 anion of bound dUMP by R174 (WT FDTS [6]; fully ionized at pH 8): at least 2.8 kcal mol^−1 | rate constant for flavin oxidation, fold smaller than wild-type FDTS (R90A FDTS [7]): 8 fold | rate constant for flavin oxidation, fold smaller than wild-type FDTS (R174A FDTS [8]): 3000 fold

O=c1ccn([C@H]2C[C@H](O)[C@@H](COS(=O)(=O)O)O2)c(=O)[nH]1 [dUMS, 2′-deoxyuridine-5′-monosulfate]
oxidation of reduced FDTS flavin in the presence of CH2THF (reduced WT FDTS [1]): unable to oxidize reduced FDTS; also recorded: failed to oxidize reduced FDTS; also recorded: neither dU nor dUMS cause oxidation of the reduced flavin; also recorded: No oxidation of the flavin occurred

O=c1[nH]c(=O)n([C@H]2C[C@H](O)[C@@H](COP(=O)(O)O)O2)cc1F [5F-dUMP, 5-fluoro-2′-deoxyuridine-5′-monophosphate]
oxidation of reduced FDTS in the presence of CH2THF (reduced WT FDTS [9]): cannot oxidize reduced FDTS
